From PubChem BioAssay
AHR activator: AHR activators, primary screen, cell-based, luminescence, luciferase reporter, human; Aryl hydrocarbon receptor (Homo sapiens), P35869; AHR-responsive luciferase reporter cells; activation, % at 5 µM; hit rate 2.5% among 320,000; in the data active = activation above about 47%;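 also: 0% = vehicle wells and 100% = reference agonist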
Yeast superoxide: reduction of superoxide in aged yeast, primary screen, HTS; AID 2690, 2010; superoxide response (% of plate mean), % at 10 µM; hit rate 0.18% among 330,000; S. cerevisiae aged cells, superoxide DHE fluorescence; hits give low values;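 active = superoxide response under a set limit, about three screen SD below normal, cut at about 65% in these data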;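 also: yeast aged for seven days with compound at 30 °C before DHE staining; 100% = average MFI of all compound-treated wells on the plate with controls excluded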
SMARCA2 act: SMARCA2 (BRM) function activators, primary screen, cell-based, luminescence, high throughput. AID 652017, 2013. activation, % at 9.1 µM. hit rate 1% among 370,000. MG213 cells, MMTV-luciferase reporter, dexamethasone, overnight; in the data active = activation above about 7.8%;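 also: 0% = vehicle wells and 100% = reference activator wells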
Hep lipid drop: inhibitors of hepatocyte lipid droplet formation, primary screen, imaging, high-throughput imaging, BODIPY stain; inhibition, % at 6.5 µM; AID 1656, 2009; hit rate 0.4% among 240,000; AML12 mouse hepatocytes, oleate lipid droplets;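 active = lipid droplet intensity inhibited by at least 50%, with more than 500 cells counted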
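Assay system: AML12 mouse liver cells | Compound dosing: One dose, 6.5 µM compound | Read-out basis: Droplet intensity reduction, % inhibition | Measured by: Fluorescence imaging, 20x objective, two fields per well | Schedule: Overnight treatment with compound plus oleate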
SR-BI HDL uptake: inhibitors of SR-BI mediated HDL lipid uptake, primary screen, ldlA[mSR-BI] cells, fluorescence, single point | Scavenger receptor class B member 1 (Mus musculus), Q61009 | ldlA[mSR-BI] CHO cells, DiI-HDL uptake fluorescence, 3 h | inhibition, % at 12.5 µM | hit rate 0.96% among 320,000 | AID 488896, 2010;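 active = mean replicate inhibition of at least 70% and a set share of replicates each scoring 70 or more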;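 also: 0% = median of neutral control wells and 100% = median of positive control wells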
Target sequence (Q61009 whole entry, looked up): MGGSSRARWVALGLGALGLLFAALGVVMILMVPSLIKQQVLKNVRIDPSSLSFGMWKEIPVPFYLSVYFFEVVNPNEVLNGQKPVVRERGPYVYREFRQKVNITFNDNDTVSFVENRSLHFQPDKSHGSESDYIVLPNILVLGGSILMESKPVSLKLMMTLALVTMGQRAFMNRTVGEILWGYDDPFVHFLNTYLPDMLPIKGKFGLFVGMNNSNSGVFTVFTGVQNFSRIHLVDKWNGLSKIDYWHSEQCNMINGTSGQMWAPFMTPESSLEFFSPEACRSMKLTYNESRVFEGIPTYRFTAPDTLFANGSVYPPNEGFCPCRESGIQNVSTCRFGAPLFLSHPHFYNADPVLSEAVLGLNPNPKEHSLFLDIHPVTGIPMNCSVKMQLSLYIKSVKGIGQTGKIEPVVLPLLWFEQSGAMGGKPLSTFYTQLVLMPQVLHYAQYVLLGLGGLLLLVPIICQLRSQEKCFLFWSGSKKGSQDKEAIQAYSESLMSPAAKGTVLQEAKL
SR-BI uptake up: activators of SR-BI mediated DiI-HDL uptake, primary screen, ldlA[mSR-BI] CHO cells, DiI fluorescence. hit rate 0.096% among 320,000. activation, % at 12.5 µM. 3 h; 100 = double the neutral-control signal;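 active = mean replicate activation of at least 60% and every replicate at or above 60%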;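 also: 0% = median plate neutral-control signal and 100% = twice that signal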
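Test system: SR-BI-overexpressing, LDLR-lacking CHO cells. Measured by: DiI fluorescence, bottom read. Medium: Ham's F12 with 0.5% BSA, HEPES 25 mM, pH 7.4. Timing: 3 h uptake period with compound, 37 °C.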
The depositor's hits bear a star; x = no result given. An excerpt weighted towards active compounds, which were near 4.3% of everything screened.

SMILES	AHR activator	Yeast superoxide	SMARCA2 act	Hep lipid drop	SR-BI HDL uptake	SR-BI uptake up
COC(=O)c1cc2c(c3c4cc(F)ccc4n(S(=O)(=O)c4ccc(OC)cc4)c13)C(=O)N(Cc1ccccc1OC)C2	x	x	-5	x	x	x
Nc1[nH]n(-c2ccccc2)c(=O)c1N=Nc1ccc(F)cc1	x	x	2	x	x	x
Cc1nc2ccc(NC3=NCCCCC3)cc2s1	4	89	-2	x	-24	24
Cc1cc(N2CCN(S(=O)(=O)c3ccccc3)CC2)nc2c(C)cccc12	68*	123	-2	-6	-2	2
O=C(Nc1nnc(-c2ccccc2Cl)o1)c1nc2ccccc2s1	16	121	1	-11	-10	10
O=C1CC(CC(=O)N/N=C/c2ccccc2[N+](=O)[O-])=NN1	47*	94	-1	12	-1	1
CC1(C)CC(=O)N(CC(=O)N2CCN(c3ccc(F)cc3)CC2)c2ccccc2S1(=O)=O	x	x	-2	x	x	x
COc1cc(OC)cc(-c2cc3cc(F)ccc3cn2)c1	17	70	6	x	74*	-74
Cc1ccc(C2CCC3(CCC(=O)N3CCO)CC2)cc1 (configuration not stated)	x	x	-4	x	x	x
O=C(Cc1noc2ccccc12)Nc1ccccn1	1	93	3	3	8	-8
CCN(C)C(=O)CN1C(=O)C2CCCCN2C(=O)c2ccccc21 (configuration not stated)	x	x	-6	x	x	x
Cc1ccccc1NC(=O)/C(C#N)=C/c1ccsc1	70*	82	7	-33	x	x
C[C@H](NC(=O)C[C@@H]1C[C@@H]2c3cc(NC(=O)C4CCC4)ccc3O[C@@H]2[C@@H](CO)O1)c1ccccc1	x	x	-4	x	x	x
[C-]#[N+][C@]12C(=O)[C@H](C=C(Cl)[C@@]1(C)C=C)C(C)(C)[C@H]1C(=O)N(C)c3cccc2c31	x	x	-6	x	x	x
Cc1c(N=C/C=C2\N(C)c3ccccc3C2(C)C)c(=O)n(-c2ccccc2)n1C	1	94	-2	x	-5	5
Cc1cccc(-c2cccc3c4c([nH]c23)[C@@H]2C[C@H]3[C@@H](CN2CC4)[C@H](C)ON3C)c1	x	x	-3	x	x	x
CC(C)[C@@]1(c2ccc(Cl)cc2)ON(c2ccccc2C(F)(F)F)C1=O	7	79	x	x	x	x
O=C(N/N=C/c1cn[nH]c1-c1ccccc1)c1ccco1	65*	79	3	2	8	-8
Cc1cccc(-c2cc3c(N=O)c4ccccc4c-3n[nH]2)c1	127*	142	7	2	-7	7
COC(=O)[C@]12C[C@H](CC(=O)NCc3ccccc3)C(=O)N(Cc3cccc4ccccc34)C1=C[C@H](COCc1ccccc1)O[C@@H]2C	x	x	-3	x	x	x
N#Cc1c(Nc2ccccc2C(F)(F)F)s[nH]c1=O	-4	80	3	-6	x	x
N#Cc1ccccc1NC(=O)CNc1ccc(Cl)c(C(F)(F)F)c1	65*	98	-2	-10	-2	2
O=C(Nc1ccccc1)N1CCCN(c2nccc(C(F)(F)F)n2)CC1	-5	101	7.8*	-16	1	-1
Cc1ccc(C)c(OCC(O)CN2C(C)CCCC2C)c1 (configuration not stated)	7	89	-2	-12	-11	11
COc1ccc(CCNC(=S)N2CCC(C(=O)c3ccc(F)cc3)CC2)cc1OC	0	104	-8	8	80*	-80
SMILES	AHR activator	Yeast superoxide	SMARCA2 act	Hep lipid drop	SR-BI HDL uptake	SR-BI uptake up
O=C(NCc1ccco1)c1ccc(S(=O)(=O)N2CCCc3ccccc32)cc1	2	86	-5	4	76*	-76
COC1=C[C@H](C(=O)NCc2ccc(Br)cc2)C(C)C(c2ccccc2)CC1=O (some centres not stated)	x	x	-2	x	x	x
CC(C)OC(=O)c1c(NC(=O)Cn2cnc([N+](=O)[O-])n2)sc2c1CCCC2	1	95	0	-3	75*	x
O=C(NCCc1csc(-c2cccnc2)n1)c1ccc(Br)o1	65*	93	1	-12	-3	3
O=C(CO/N=C1\CCCc2nonc21)Nc1ccc(Br)cc1	78*	96	0	20	-8	8
Cc1ccc(N=c2c([N+](=O)[O-])nn(-c3ccccc3)n2O)c(C)c1	25	113	0	4	17	-17
Fc1ccc2nc(Nc3nc4c(F)cccc4s3)sc2c1	62*	95	2	-14	-3	3
CC(C)CC(=O)Nc1cccc(-c2nc3ccccc3[nH]2)c1	58*	91	1	-17	22	-22
CCn1c(=O)n(CC(=O)N2CCCC2)c(=O)c2ccccc21	x	x	-3	x	x	x
CCN=C1NC(c2ccc(C(F)(F)F)cc2)C(C(=O)OC)=C(C)N1Cc1cccc(C(F)(F)F)c1 (configuration not stated)	x	x	-1	x	x	x
c1cnc(SCC2CCCCC2)c(-c2nc3ccccc3[nH]2)c1	x	x	5	x	x	x
Cc1ccc(Nc2nc(N)c([N+](=O)[O-])c(NCCO)n2)cc1C	81*	106	-1	-8	13	-13
Cc1c(C)c2ccc(OCC(=O)NCc3ccccn3)cc2oc1=O	-1	104	-2	-1	-7	7
COc1ccc([N+](=O)[O-])cc1NC(=O)c1cncc(Br)c1	70*	94	1	2	27	-27
O=C(COc1cccc2cccnc12)NNC(=S)Nc1ccccc1	3	102	x	-30	x	x
CC(C)n1c(N2CCN(C(=O)NCc3ccccc3)CC2)nc2ccccc21	-6	106	-2	x	35	-35
O=C(COC(=O)C1Cc2ccccc2CN1C(=O)c1ccccc1Cl)Nc1ccc(N2CCOCC2)cc1 (configuration not stated)	4	89	-2	-4	76*	-76
Cc1nc(-c2ccccc2)sc1-c1nc(-c2cccnc2)ncc1S(=O)(=O)c1ccccc1	3	98	x	x	3	-3
COc1ccc(/C=N/N2CCOCC2)cc1COc1ccc(Cl)cc1	46	106	7.9*	4	43	-43
O=C(Nc1cccc(Cl)c1)Nc1cnccn1	42	108	-1	1	-5	5
Fc1ccc(Nc2ncnc3sc4c(c23)CCC4)cc1F	49*	95	0	23	-9	9
